Data published in ChEMBL document CHEMBL4316656, “Antitrypanosomal Activity of Acetogenins Isolated from the Seeds of Porcelia macrocarpa Is Associated with Alterations in Both Plasma Membrane Electric Potential and Mitochondrial Membrane Potential” (J Nat Prod, 2019).
Active and inactive are the calls of the source. The rule behind the calls is not given here.

Experiments:
[1] = tested on: Trypanosoma cruzi; assay: Antitrypanosomal activity against Trypanosoma cruzi trypomastigotes measured after 24 hrs by resazurin dye based assay; assay type: functional, organism-based
Summary of the method: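 Cell-derived trypomastigotes, 1 × 10^6/well, exposed 24 h at 37 °C; viability by resazurin read at 570 nm; benznidazole as standard; IC50 calculated.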

[2] = tested on: Trypanosoma cruzi; assay: Antitrypanosomal activity against Trypanosoma cruzi amastigotes infected in peritoneal macrophages (unknown origin) measured after 48 hrs by resazurin dye based assay; assay type: functional, organism-based
[3] = Cytotoxicity against mouse L929 cells measured after 48 hrs by MTT assay; assay type: cell-based
Summary of the method: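 NCTC clone L929 cells, 6 × 10^4/well, incubated with compound 48 h at 37 °C; viability by MTT at 570 nm; CC50 taken as 50% cytotoxic concentration; highest concentration 200 μM.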

[4] = Selectivity index, ratio of CC50 for mouse L929 cells to IC50 for Trypanosoma cruzi trypomastigotes; assay type: toxicity; conditions: read-out: Ratio CC50/IC50
Summary of the method: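 Ratio of the mammalian CC50 (L929, MTT, 48 h) to the IC50 against trypomastigotes (resazurin, 24 h).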

[5] = tested on: Trypanosoma cruzi; assay: Induction of mitochondrial membrane potential depolarization in Trypanosoma cruzi trypomastigotes at antitrypanosomal IC50 measured after 2 hrs by DAPI/Mito tracker red dye based fluorescence microscopic analysis; assay type: functional, organism-based
Summary of the method: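 Treated trypomastigotes costained with 10 μM DAPI and 1 μM MitoTracker Red CM-H2XROS, 30 min at 37 °C in the dark, then fluorescence microscopy; CCCP positive control, untreated parasites as reference.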

[6] = Selectivity index, ratio of CC50 for mouse L929 cells to IC50 for Trypanosoma cruzi amastigotes infected in peritoneal macrophages (unknown origin); assay type: toxicity; conditions: read-out: Ratio CC50/IC50
Summary of the method: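 Ratio of the L929 CC50 (MTT, 48 h) to the intracellular amastigote IC50 (infected peritoneal macrophages, 48 h).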

[7] = tested on: Trypanosoma cruzi; assay: Antitrypanosomal activity against Trypanosoma cruzi amastigotes infected in peritoneal macrophages (unknown origin) assessed as elimination of parasite at 100 uM by optical microscopic analysis; assay type: functional, organism-based
Summary of the method: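 Peritoneal macrophages infected with T. cruzi trypomastigotes (ratio 10:1) and treated at 100 μM. Infected untreated macrophages served as control. Parasite clearance was judged by optical microscopy at 1000× magnification.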

[8] = tested on: Trypanosoma cruzi; assay: Induction of plasma membrane electric potential depolarization in Trypanosoma cruzi trypomastigotes at antitrypanosomal IC50 measured after 60 mins by DiSBAC2(3) dye based flow cytometry; assay type: functional, organism-based
Summary of the method: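 Trypomastigotes (2 × 10^6/well) exposed at IC50 for 60 min at 37 °C, then 0.2 μM DiSBAC2(3) added and read by flow cytometry; gramicidin D 0.5 μg/mL defined 100%, untreated 0%; at least two independent assays in duplicate.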

[9] = tested on: Trypanosoma cruzi; assay: Induction of reactive oxygen species generation in Trypanosoma cruzi trypomastigotes at antitrypanosomal IC50 measured after 60 to 120 mins by H2DCFDA dye based fluorescence assay; assay type: organism-based; conditions: in vitro
Summary of the method: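 Trypomastigotes incubated with compound at IC50 for 60 and 120 min, then 20 μM H2DCFDA 15 min at 37 °C; fluorescence ex 485/em 520 nm; 10 mM sodium azide positive control, untreated negative; compound background and DMSO controls.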

[10] = tested on: Trypanosoma cruzi; assay: Induction of mitochondrial membrane potential depolarization in Trypanosoma cruzi trypomastigotes at antitrypanosomal IC50 measured after 2 hrs by JC1 dye based flow cytometry; assay type: functional, organism-based
[11] = tested on: Trypanosoma cruzi; assay: Disruption of plasma membrane integrity in Trypanosoma cruzi trypomastigotes at antitrypanosomal IC50 measured after 120 mins by Sytox green dye based fluorescence assay; assay type: functional, organism-based
Summary of the method: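 Trypomastigotes (2 × 10^6/well) with 1 μM SYTOX Green, compound at IC50, fluorescence followed 120 min at ex 485/em 520 nm; 0.5% Triton X-100 gives maximal permeabilization; compound background and DMSO controls; duplicates, at least two independent assays.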

[12] = Trypanosoma cruzi, 24 h, read-out: IC50
[13] = Trypanosoma cruzi, 48 h, read-out: IC50

| SMILES | IC50 [1, 12] [µM] | IC50 [2, 13] [µM] | IC50 [1] | IC50 [2] | CC50 at 48 h [3] [µM] | selectivity ratio [4] | Activity [5] | selectivity ratio [6] | Activity [7] | Activity [8] | Activity [9] | Activity [10] | Activity [11] |
| --- | --- | --- | --- | --- | --- | --- | --- | --- | --- | --- | --- | --- | --- |
| O=C(Cn1ccnc1[N+](=O)[O-])NCc1ccccc1 [BENZNIDAZOLE] | 5.5 | 18.7 | – | – | – | – | – | – | – | – | – | – | – |
| CCCCCCCCCCCCCCCCCC(=O)O [STEARIC ACID] | – | – | Not Active | Not Active | – | – | – | – | – | – | – | – | – |
| CCCCCCCCCCCCCCCCCCCC[C@@H]1C(=O)O[C@H](C)[C@@H]1O | – | – | Not Active | Not Active | – | – | – | – | – | – | – | – | – |
| C=CCCCCCCC#CCCCCCCCCCC[C@@H]1C(=O)O[C@H](C)[C@@H]1O | 7.8 | 58.3 | – | – | > 200 | > 25.6 | – | > 3.4 | – | – | – | – | – |
| CCCCCCCCC#CCCCCCCCC(=O)O | 27.6 | – | – | Not Active | > 200 | > 7.2 | – | – | – | – | – | – | – |

Further lines, with some results ahead:

| IC50 [1, 12] [µM] | IC50 [2, 13] [µM] | IC50 [1] | IC50 [2] | SMILES | CC50 at 48 h [3] [µM] | selectivity ratio [4] | Activity [5] | selectivity ratio [6] | Activity [7] | Activity [8] | Activity [9] | Activity [10] | Activity [11] |
| --- | --- | --- | --- | --- | --- | --- | --- | --- | --- | --- | --- | --- | --- |
| 0.4 | 23 | – | – | C=CCCCCCCC#CCCCCCCCCCCC1=C(O)C(=C)OC1=O | 80 | 200 | Active | 3.5 | Active | Active | Non-Toxic | Active | inactive |
| 3.6 | 27.7 | – | – | C=CCCCCCCC#CCCCCCCCCCCC1=C(O)[C@@H](C)OC1=O | > 200 | > 55.6 | Active | > 7.2 | Active | Active | Non-Toxic | Active | inactive |
